# Rows were chosen to be rich in hits. Some 3.5% of all compounds tested hit in one or more screens of this group.
# MrgX1 antagonist: antagonists of human MrgX1 receptor. MRGX1-HEK293 calcium flux, Fluo-4, BAM8-22 antagonism; active compounds read low. B-score at 10 µM. 310,000 tested, 1.3% active. AID 588676. Q96LB2;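 active = calcium-response B-score plate-corrected more than 3 library SD below zero, starting fluorescence within 5 deviations, no agonist response on first addition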;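 also: peak minus trough fluorescence over baseline after final BAM8-22 challenge near maximal dose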
# Target sequence (Q96LB2 whole entry, looked up): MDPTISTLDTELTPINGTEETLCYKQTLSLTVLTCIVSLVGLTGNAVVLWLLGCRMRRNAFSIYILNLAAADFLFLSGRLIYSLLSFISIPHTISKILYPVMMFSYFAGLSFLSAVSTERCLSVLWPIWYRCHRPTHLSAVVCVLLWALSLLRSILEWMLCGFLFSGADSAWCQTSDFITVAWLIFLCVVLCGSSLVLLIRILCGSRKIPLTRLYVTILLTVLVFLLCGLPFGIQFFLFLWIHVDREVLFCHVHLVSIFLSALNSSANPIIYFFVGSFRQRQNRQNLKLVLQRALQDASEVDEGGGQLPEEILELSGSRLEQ
# RGS4 act: potentiators or activators of RGS4 | B-score at 10 µM | HEK293 M3R/inducible RGS4, carbachol calcium flux Fluo4; active compounds read low | 310,000 tested, 0.92% active;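 active = B-score of the integrated calcium signal more than 4 SD below the library mean, with starting fluorescence not abnormally high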;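 also: negative B-score means reduced calcium response which marks RGS4 activation or potentiation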
#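 Assay system: HEK293 FlpIn-TREx cells, stable M3R, doxycycline-inducible RGS4 / Probe or stimulus: carbachol, ECmax concentration / Times: overnight RGS4 induction, 30 min dye load 37 °C, 20 min compound RT / Signal: kinetic calcium fluorescence imaging with Fluo4-AM dye, 2 µM / Measure: Agonist-evoked peak-minus-minimum fluorescence over baseline, integrated ratio, B score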
# MrgX1 agonist: activates human MrgX1 receptor signaling | Q96LB2 | MrgX1-HEK293 cells, Fluo-4 calcium fluorescence, agonist mode; active compounds read high | B-score at 10 µM | 310,000 tested, 0.44% active | AID 588627;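 active = calcium response B-score plate-corrected fluorescence ratio at least 3 library SD, with starting fluorescence B-score inside 5 SD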
#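 Test system: HEK293 cells stably expressing human MrgX1 receptor; amount: 15,000 cells per well; doses: compound delivered in addition one of three; times: overnight plating before 1 h dye loading; detection: Fluo-4 NW calcium-flux fluorescence, kinetic read; read-out basis: B-scored fluorescence response ratio; controls: positive and negative controls per plate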
# RGS4 inh: inhibitors of human RGS4 | AID 463165 | HEK293 M3R/RGS4 inducible, Fluo-4 calcium flux; active compounds read high; triggered by carbachol at its EC20 | 310,000 tested, 0.45% active | B-score at 10 µM;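 active = B-score, a plate-corrected calcium signal, over three deviations above library mean, with baseline fluorescence within five deviations of library mean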;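 also: RGS4 expression induced by doxycycline in cells with stable M3 receptor; B-score is computed from the integrated fluorescence ratio over baseline after carbachol; higher B-score means a larger calcium signal and so more RGS4 inhibition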
# Target sequence (P49798 whole entry, looked up): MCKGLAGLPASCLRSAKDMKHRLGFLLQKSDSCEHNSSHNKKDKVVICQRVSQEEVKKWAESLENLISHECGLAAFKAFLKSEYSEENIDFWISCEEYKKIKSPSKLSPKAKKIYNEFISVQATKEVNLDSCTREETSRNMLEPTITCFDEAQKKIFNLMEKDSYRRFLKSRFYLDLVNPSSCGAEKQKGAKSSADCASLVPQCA
# MrgX1 PAM: human MrgX1 positive allosteric modulation, primary screen. Q96LB2. MrgX1-HEK293, Fluo-4 calcium flux, FDSS; active compounds read high. B-score at 10 µM. 310,000 tested, 0.63% active. AID 588675;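 active = plate-corrected calcium response at least 3 library SD above typical, normal starting fluorescence, not activating the receptor alone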;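 also: compound read alongside a low EC10 to EC30 dose of BAM8-22 agonist; peak minus trough fluorescence over baseline measured at the second addition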
# RGS4 block valid: validation of RGS4 inhibitors; shares compounds with RGS4 inh; HEK293 M3R/RGS4, carbachol calcium Fluo-4 fluorescence; carbachol added at its EC20; 0 = buffer wells, 100 = carbachol control; calcium response, % at 10 µM; 1,700 tested, 65% active; AID 492999;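 active = duplicate-averaged calcium response above the buffer-only control mean plus 5 SD of those controls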;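 also: integrated fluorescence ratio F max minus min over baseline F0; higher response in RGS4-induced cells means RGS4 inhibition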
# M3R Ca ctr: non-induced cell nonspecific activity of RGS4 inhibitors; shares compounds with RGS4 inh; HEK293 M3R non-induced, carbachol calcium Fluo-4; submaximal (EC20) carbachol stimulus; buffer wells 0%, carbachol control wells 100%; activity (percent), % at 10 µM; 1,900 tested, 20% active; call rule not given here;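 also: RGS4 induction absent so cells express M3R without RGS4; higher means more calcium signal and flags a non-specific hit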
# M3R basal Ca ctr: second RGS4 inhibitor counter-screen in uninduced cells lacking carbachol | shares compounds with RGS4 inh | HEK293 M3R/RGS4 non-induced, Fluo-4 calcium, no carbachol; normalised: buffer wells 0%, carbachol wells 100% | calcium response (agonist-mode artifact), % at 10 µM | 1,900 tested, 22% active;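 active = duplicate-averaged calcium rise in uninduced cells above buffer wells' mean plus 5 SD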
# * hit, by the source's call; i = inactive; / = no result given.
SMILES,MrgX1 antagonist,RGS4 act,MrgX1 agonist,RGS4 inh,MrgX1 PAM,RGS4 block valid,M3R Ca ctr,M3R basal Ca ctr
O=C(COc1ccc([N+](=O)[O-])cc1Cl)NCC1CCCO1 (stereo not drawn),i,i,i,i,i,/,/,/
CCOC(=O)CSC1=NC(=O)/C(=C/c2ccc(OC)cc2)S1,i,i,i,4.8*,i,34%*,i,85%*
Cc1cc(Cc2ccc([N+](=O)[O-])cc2)c(C)cn1,i,i,i,i,i,/,/,/
CCOC(=O)c1cnc2ccc(C(=O)OC)cc2c1Nc1ccc(C(=O)O)cc1,i,i,i,i,i,/,/,/
CCC(C)NC(=O)CCc1c(C)nc2c(c(C)nn2-c2ccccc2)c1C (stereo not drawn),i,i,i,i,i,/,/,/
CC(=O)n1cc(C(C[N+](=O)[O-])SCCN)c2ccccc21 (stereo not drawn),i,i,58*,4.7*,i,55%*,i,34%*
Cc1cc(NC(=O)c2noc3c2CCCC3)no1,i,i,i,i,i,/,/,/
CC1=C(C(=O)c2ccccc2)C(c2cn(-c3ccccc3)nc2-c2ccc(Cl)cc2)NC(=S)N1 (stereo not drawn),i,i,i,4.9*,i,10%*,i,9.0%*
O=C(NCCN1CCOCC1)c1cc2ccccc2o1,i,i,i,i,i,/,/,/
O=C(O)COc1ccc(/C=C2/SC(=S)N(Cc3ccccc3)C2=O)cc1,i,i,i,i,i,/,42%*,i
CC1CCN(S(=O)(=O)c2ccc3c(c2)CCN3C(=O)CCC(=O)O)CC1,i,i,i,i,i,/,/,/
O=C(NC1=NCCS1)c1cc(-c2ccc(F)cc2)nc2ccccc12,i,i,i,i,i,/,/,/
COc1ccc2c(c1)Cc1sc(NC(C)=O)nc1-2,i,i,i,i,i,/,/,/
CSc1nc(-c2ccc(Cl)cc2)nn1C(=O)c1ccco1,i,i,i,5.6*,i,i,i,i
COc1ccc(N2C(=O)CC(N3CCN(S(=O)(=O)c4c(F)cccc4F)CC3)C2=O)cc1OC (stereo not drawn),i,i,i,6.8*,i,9.0%*,i,i
O=C(Cn1ncn2c(cc3sccc32)c1=O)NC1CCCC1,i,i,i,i,i,/,/,/
Cc1nnnn1/C(=C\c1ccccc1)C(=O)OCC(=O)NC1CCCCC1,i,i,i,6.4*,i,12%*,i,9.0%*
CCOC(=O)c1c(C)nc2c(c1-c1cc(OC)ccc1OC)C(=O)c1ccccc1-2,i,i,i,i,i,/,/,/
COc1ccc(S(=O)(=O)NCCC(=O)NCc2ccc(F)cc2)cc1,i,i,i,i,i,/,i,i
COc1ccc(C(=O)NN2C(=O)C3CCC(C)(C2=O)C3(C)C)cc1 (stereo not drawn),i,i,i,i,i,/,/,/
Cc1c(/C=N/NC(=O)CNc2ccccc2)c2ccccn2c1C(=O)c1ccc(Cl)cc1,i,i,i,15*,i,20%*,i,68%*
COC(=O)c1ccc(NC(=S)NC2CCCCC2)cc1,i,i,i,i,i,/,/,/
CCn1cc(CN2CCC(n3nccc3NC(=O)c3cccc(F)c3)CC2)cn1,i,i,i,i,i,/,/,/
O=C(CC1C(=O)NCCN1C(=O)Nc1ccc(C(F)(F)F)cc1)Nc1ccc(F)cc1 (stereo not drawn),i,i,i,24*,i,43%*,i,8.0%*
Cc1ccc(SCCN2CCC(O)CCC2=O)cc1 (stereo not drawn),i,i,i,i,i,/,/,/
SMILES,MrgX1 antagonist,RGS4 act,MrgX1 agonist,RGS4 inh,MrgX1 PAM,RGS4 block valid,M3R Ca ctr,M3R basal Ca ctr
COc1ccc(CNC(=O)CN(C)S(=O)(=O)c2ccc(Cl)cc2)cc1,i,i,i,i,i,/,/,/
COC(=O)c1ccc(C(=O)N(C)C2CCCN(Cc3ccccc3F)C2)cc1 (stereo not drawn),i,i,i,i,i,/,/,/
COC(=O)c1ccc(N2NC(=O)/C(=C/c3cc(OC)c(O)c(OC)c3)C2=O)cc1,i,i,i,i,i,i,i,30%*
COc1ccc2c(c1)Cc1sc(NC(=O)c3ccco3)nc1-2,i,i,i,i,i,/,i,i
Cc1ccc(SC(CC(=O)c2ccc(F)cc2)C(=O)O)cc1 (stereo not drawn),i,i,i,i,i,/,i,i
CN1CCN(S(=O)(=O)c2cccc(C(=O)N(C)CC(=O)Nc3ccc(F)c(F)c3F)c2)CC1,i,i,i,i,i,/,/,/
O=C1/C(=C\c2cccc(O)c2O)SC(=S)N1Cc1ccccc1,i,i,i,8.4*,i,18%*,i,i
COC(=O)c1c(C)cc(C)c2c1CC(C)(C)C2=O,i,i,i,i,i,/,/,/
O=C(CSCc1ccccc1)NNC(=S)Nc1cccc(Cl)c1Cl,i,i,i,i,i,/,/,/
O=C(CC1C(=O)NCCN1C(=O)Nc1ccc(F)cc1)Nc1cc(Cl)ccc1Cl (stereo not drawn),i,i,i,i,i,/,i,10%*
COc1ccc(Nc2cnn(-c3nc4ccccc4s3)c(=O)c2Cl)cc1,i,i,i,4.7*,i,11%*,i,i
O=C(NN=C1CCCC1)c1[nH]c2ccc(Cl)cc2c1-c1ccccc1,i,i,i,11*,i,50%*,i,i
COc1cccc(/C=C2\C(=O)C(=O)c3ccccc32)c1,i,i,30*,11*,i,14%*,i,10%*

# Compound activity: PubChem BioAssay, Johns Hopkins Ion Channel Center
